Results: ChEMBL document CHEMBL4340580, “Antibacterial and Inhibitory Activities against Nitric Oxide Production of Coumaronochromones and Prenylated Isoflavones from Millettia extensa” (J Nat Prod, 2019)
Converted amounts (≈) assume the structure as drawn. The source made the active and inactive calls. The calls are words filed in the database; no cut-off is given here.

How the values were obtained:
Micrococcus luteus [1] = assay: Antibacterial activity against Micrococcus luteus by CLSI protocol based method; type: functional
Procedure, shortened: (§1)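 Strains came from the Microbiological Resources Center, Bangkok, Thailand. Antibacterial testing followed Clinical and Laboratory Standards Institute recommendations.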

Shigella flexneri [2] = assay: Antibacterial activity against Shigella flexneri by CLSI protocol based method; type: functional; procedure, shortened: as §1
Bacillus cereus [3] = assay: Antibacterial activity against Bacillus cereus by CLSI protocol based method; type: functional; procedure, shortened: as §1
Pseudomonas aeruginosa [4] = assay: Antibacterial activity against Pseudomonas aeruginosa by CLSI protocol based method; type: functional; procedure, shortened: as §1
[5] = Toxicity in mouse RAW264.7 cells assessed as cell viability at 10 uM by MTT assay; type: cell-based; settings: read-out: Activity
Streptococcus mutans [6] = assay: Antibacterial activity against Streptococcus mutans by CLSI protocol based method; type: functional; procedure, shortened: as §1
Staphylococcus aureus = assay: Antibacterial activity against Staphylococcus aureus by CLSI protocol based method; type: functional; procedure, shortened: as §1
RAW264.7 = assay: Inhibition of LPS-induced nitric oxide production in mouse RAW264.7 cells incubated for 24 hrs by Griess reagent based assay; type: functional, cell-based
Procedure, shortened: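 RAW 264.7 cells were seeded at 5.0 × 10^5 cells/mL and held 24 h at 37 °C, 5% CO2. Medium was discarded and cells were stimulated with 1 μg/mL LPS with or without compound for 24 h at 37 °C. Supernatant was mixed 1:1 with Griess reagent for 10 min at room temperature. Absorbance was read at 570 nm against a sodium nitrite calibration curve, giving IC50.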

Escherichia coli [7] = assay: Antibacterial activity against Escherichia coli by CLSI protocol based method; type: functional; procedure, shortened: as §1
[8] = system: Staphylococcus epidermidis; assay: Antibacterial activity against Staphylococcus epidermidis by CLSI protocol based method; type: functional; procedure, shortened: as §1
Escherichia coli [9] = assay: Antibacterial activity against Escherichia coli at >128 ug/ml by CLSI protocol based method; type: functional, organism-based; procedure, shortened: as §1
Pseudomonas aeruginosa [10] = assay: Antibacterial activity against Pseudomonas aeruginosa at >128 ug/ml by CLSI protocol based method; type: functional, organism-based; procedure, shortened: as §1
Micrococcus luteus [11] = assay: Antibacterial activity against Micrococcus luteus at >128 ug/ml by CLSI protocol based method; type: functional, organism-based; procedure, shortened: as §1
Streptococcus mutans [12] = assay: Antibacterial activity against Streptococcus mutans at >128 ug/ml by CLSI protocol based method; type: functional, organism-based; procedure, shortened: as §1
Bacillus cereus [13] = assay: Antibacterial activity against Bacillus cereus at >128 ug/ml by CLSI protocol based method; type: functional, organism-based; procedure, shortened: as §1
Shigella flexneri [14] = assay: Antibacterial activity against Shigella flexneri at >128 ug/ml by CLSI protocol based method; type: functional, organism-based; procedure, shortened: as §1
[15] = Mus musculus, RAW264.7, 24 h, read-out: IC50

Row | Structure (SMILES) | MIC (Micrococcus luteus [1]) | MIC (Shigella flexneri [2]) | MIC (Bacillus cereus [3]) | MIC (Pseudomonas aeruginosa [4]) | viability at 10 µM [5] | MIC (Streptococcus mutans [6]) | MIC (Staphylococcus aureus) | IC50 (RAW264.7; [15]) | MIC (Escherichia coli [7]) | MIC [8] | Activity (Escherichia coli [9]) | Activity (Pseudomonas aeruginosa [10]) | Activity (Micrococcus luteus [11]) | Activity (Streptococcus mutans [12]) | Activity (Bacillus cereus [13]) | IC50 (RAW264.7; raw264.7) | Activity (Shigella flexneri [14])
1 | CC(C)=CCc1c(O)c(CC=C(C)C)c2occ(-c3ccc(O)c(O)c3)c(=O)c2c1O | 16 µg/mL (≈ 37.9 µM) | 128 µg/mL (≈ 303 µM) | 16 µg/mL (≈ 37.9 µM) | 128 µg/mL (≈ 303 µM) | 90.2% | 16 µg/mL (≈ 37.9 µM) | 32 µg/mL (≈ 75.7 µM) | 14.3 µM | 128 µg/mL (≈ 303 µM) | 128 µg/mL (≈ 303 µM) |  |  |  |  |  |  | 
2 | COc1c2c(cc3occ(-c4ccc(OCC=C(C)C)c(O)c4)c(=O)c13)OC(C)(C)C=C2 | inactive | 128 µg/mL (≈ 295 µM) | inactive | inactive | 64.5% | inactive | 128 µg/mL (≈ 295 µM) |  | inactive | 128 µg/mL (≈ 295 µM) | inactive | inactive | inactive | inactive | inactive | Not Active | 
3 | COc1c2c(cc3occ(-c4ccc(OCC=C(C)C)cc4)c(=O)c13)OC(C)(C)C=C2 |  |  |  |  | 68.7% |  |  |  |  |  |  | inactive |  |  |  | Not Active | 
4 | COc1cc(O)c2c(=O)c(-c3ccc(OCC=C(C)C)cc3)coc2c1 | inactive | inactive | inactive | inactive | 65.3% | inactive | 128 µg/mL (≈ 363 µM) |  | inactive | 128 µg/mL (≈ 363 µM) | inactive | inactive | inactive | inactive | inactive | Not Active | inactive
5 | COc1ccc2c(c1)c(CC(=O)O)c(C)n2C(=O)c1ccc(Cl)cc1 [INDOMETHACIN] |  |  |  |  |  |  |  | 62.9 µM |  |  |  |  |  |  |  |  | 
6 | CC1(C)C=Cc2c(c(CCO)c3occ(-c4ccc(O)c(O)c4)c(=O)c3c2O)O1 | 32 µg/mL (≈ 80.7 µM) | inactive |  | inactive | 68.2% | 128 µg/mL (≈ 323 µM) |  |  | 128 µg/mL (≈ 323 µM) | 128 µg/mL (≈ 323 µM) |  | inactive |  |  |  | Not Active | inactive
7 | CC(C)=CCc1c2c(c(O)c3c(=O)c4c(oc5cc(O)ccc54)oc13)C=CC(C)(C)O2 | inactive | 128 µg/mL (≈ 306 µM) | 128 µg/mL (≈ 306 µM) | inactive | 79.2% | inactive | 128 µg/mL (≈ 306 µM) |  | inactive | 128 µg/mL (≈ 306 µM) | inactive | inactive | inactive | inactive |  | Not Active | 
8 | COc1c2c(cc3c1C(=O)[C@]1(O)c4ccc(OCC=C(C)C)cc4O[C@@H]1O3)OC(C)(C)C=C2 | 64 µg/mL (≈ 142 µM) | inactive | 32 µg/mL (≈ 71 µM) | inactive | 64.4% | 128 µg/mL (≈ 284 µM) | 32 µg/mL (≈ 71 µM) |  | inactive | 128 µg/mL (≈ 284 µM) | inactive | inactive |  |  |  | Not Active | inactive
9 | C=CC(C)(C)c1cc(-c2coc3cc4c(c(OC)c3c2=O)C=CC(C)(C)O4)c(O)cc1O | 32 µg/mL (≈ 73.6 µM) | inactive | 8 µg/mL (≈ 18.4 µM) | 128 µg/mL (≈ 295 µM) |  | 128 µg/mL (≈ 295 µM) | 8 µg/mL (≈ 18.4 µM) |  | 128 µg/mL (≈ 295 µM) | 128 µg/mL (≈ 295 µM) |  |  |  |  |  |  | inactive
10 | CN[C@H](CC(C)C)C(=O)N[C@H]1C(=O)N[C@@H](CC(N)=O)C(=O)N[C@H]2C(=O)N[C@H]3C(=O)N[C@H](C(=O)N[C@H](C(=O)O)c4cc(O)cc(O)c4-c4cc3ccc4O)[C@H](O)c3ccc(c(Cl)c3)Oc3cc2cc(c3O[C@@H]2O[C@H](CO)[C@@H](O)[C@H](O)[C@H]2O[C@H]2C[C@](C)(N)[C@H](O)[C@H](C)O2)Oc2ccc(cc2Cl)[C@H]1O [VANCOMYCIN] | 0.25 µg/mL (≈ 0.173 µM) |  | 0.125 µg/mL (≈ 0.0863 µM) |  |  | 0.25 µg/mL (≈ 0.173 µM) | 0.25 µg/mL (≈ 0.173 µM) |  |  | 0.25 µg/mL (≈ 0.173 µM) |  |  |  |  |  |  | 
